B1: tRNA (parent)
chain: GUUCCGUUGGCGUAAUGGUAACGCGUCUCCCUCCUAAGGAGAAGACUGCGGGUUCGAGUCCCGUACGGAACG

Variants at the floor of the assay were thinned out.

Variants of B1 are the subject of this series. The series is described as follows: yeast fitness relative to wild type (ratio to wild type); higher = fitter; tRNA-Arg(CCU), competitive growth, 37 C, YPD. Put shortly: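 Variants of the tRNA-Arg(CCU) gene, chemically synthesised with a 3% per-site mutation rate at 69 sites, were placed at the native genomic locus in Saccharomyces cerevisiae. The pooled strains were competed in YPD at 37°C for 24 hours in six parallel replicates. Gene amplicons from the start population and from each end population were read by 100-nucleotide paired-end sequencing. Darwinian fitness relative to wild type came from changes in genotype frequencies; genotypes needed ≥ 100 starting reads, and estimates < 0.5 were set to 0.5.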
Regarding GUUCCAUUGGCGUAAUGGUAACGCGUCUCCCUCCUAAGGUGAAGACUGCGGGAUCGAGUCACGUUCGGUACG, the yeast fitness amounted to 0.511.
As for GUUCCAUUGGAGUAAUGGUAACGCGUCUCCCUCCUAAGGAGAAGACUGCGGGUUCGCGUCCCGUACGAAACG, the figure is 0.549.
Turning to GUUCCAUUGGAGUAAUGGUGACGCGUCUCCCUCCUAAGGAGAAGACUGCGGGUUCGAGUCCAGUACGGAACG, the yeast fitness was not above 0.5.
To GUUCCAUUGGCGUAAUGGUAAUGCGUCUCGCUCCUGAGGAGAAGACUGCGGGUUCGAGUCCCGUACGGAACG belongs 0.621.
As for GUUCCAUUGGUGUAAUGGUAACGCGUCUCCCUCCUAAGGAGAAGACUGCGGGUUCGAGUCCCGUACGAAACG, the figure is not above 0.5; as for GUUCCAUUGGUGUAAUGGUAACGCGUAUCCCUCCUAAGGAGAAGACUGCGGGUUCGAGUCCCGUACGGAACG, 0.719; as for GUUCCAUUGGAGUAAUGGUAACGCGUCUCCCUCCUAAGGGGAAGACUGCGGGUUCGAGUCCCGUACGGAACG, not above 0.5.
To GUUCCAUUGGCGUAAUGGUAACGCGUCUCCCUCCUAAGGAGUAGACUGCGGGUUCGAGUCCAGUACGGAACG belongs 0.53.
GUUCCAUUGGAGUAAUGGUAACGCGUCUCCCUCCUAAGGGGAAGACUGCGGGUUCCAGUCCCGUCCAGAACG: the yeast fitness is not above 0.5.
To GUUCCAUUGGCGUAAUGGUAACGCGUCUCCCUCCUAAGGAGAAGGCUGCGGGUUCGAGUCCCGUACGGAACG belongs 0.928.
For GUUCCAUUGGAGUAAUGGAAACGCGUCUCCCUCCUAAGGAGAAGACUGCGGGUUCGAGUCCCGUACGGUACG, the yeast fitness was found to be 0.577.
To GUUCCAUUGGGGUAAUGGUAACGCGUCUCCCUCCUACGGAGAAGACUGCGGGUUCGAGUACCGUACGGAGCG belongs not above 0.5.
As for GUUCCAUUGGCGUAAUGGUAAGGCGUCUCCCUCCUAAGGAGAAGACUGCGGGAUCGAGUCCCGUACGGAACG, the figure is not above 0.5.
With GUUCCAUUGGUGUAAUGGUAACACGUCUCCCUCCUAAGGAGAAGAAUGCGGGUUAGAGUCCCGUACGGAACG, the yeast fitness is not above 0.5.
On to GUUCCAUUGGAGUAAUGGUAACGCGUCUCCCUCCUAAGGAGAAGAGUGCGGGUUCGAGUCCCGUACGGAACG, for which the yeast fitness is not above 0.5.
To GUUCCAUUGGCGUAAUGGUAACGCGUCUCCCUCCUAAGGAGAAGACUGCGGGUUCGGGUCCCGUACGGAACG belongs 0.929.
As to GUUCCAUUGGCGUAAUGGUAACGCGUCUCCCUCCUAAGGAGAAGACUGCGGGUUCGCGUCCCGUACGGAACG, the yeast fitness came to 0.627.
As for GUUCCAUUGGCGUAAUGGUAACGCGUCUCCCUCCUAAGGAGAAGACUGCGGGUUCGUGUCCCGUACGGAACG, the figure is 0.629; as for GUUCCAUUGGUGUAAUGGUAACGCGUCUCCCUCCUAAGGAGAAGACUGCGGGUUCGAGUCCAGUUUGGAACG, not above 0.5; as for GUUCCAUUGGAGUAAUGGUAACGCGUCUCCCUCCUAAGGAGAAGACCGCGGGUUCGAGUCCCGUACGGAACG, not above 0.5.
To GUUCCAUUGGUGUAAUGGUAAGGCGUCUCCCUCCUAAGGAGAAGACUGCGGGUUCGAGUCCCGUACGGAACG belongs 0.555; to GUUCCAUUGGCGUAAUGGUAACGUGUCUCCCUCCUCAGGAGAUGACUGCGGGUUCGAGUCCCGUACGGUACG, not above 0.5.
On to GUUCCAUUGGAGUAAUGGUAACGCGUCUCCCUCCUAAGGAGAAGACUGCGGGUUCGAGUCACGUACGGAACG, for which the yeast fitness is not above 0.5.
To GUUCCAUUGGCGUAAUGGUAAUGCGUCUCCCUCCUAGGGAGAAGACUGCGGGUUCGAGUCCCGUACGAGACG belongs not above 0.5; to GUUCCAUUGGCGUAAUGGUAACGAGUUUGCCUCCUAAGGAGAACACUGCGGGUUCGAGUCCCGUACGCAACG, not above 0.5; to GUUCCAUUGGCGUAAUGGUAACGCGUCUCCCUCCUAAGGAGAAGACUGCGGGUUCGAGUCCCGUCCGGAACG, 0.945.
As for GUUCCAUUGGCGUAAUGGUAACGAGUCUCCCUCCUAAGGAGAAGACUGCGGGUUCGAGUCCCGUACGGAACG, the figure is 0.654; as for GUUCCAUUGGCGUAAUGGUAAAACGUCUCCCUUGUAAGGAGAAGACUGCGGGUUCGAGUCCCGUACGCAACG, not above 0.5; as for GUUCCAUUGGCGUAAUGGUAACGCGUCUCCCUCCUAAGGUGAAGAAUGCGGGUUCGAGUCCCGUACGGAACG, 0.657.
For GUUCCAUUGGAGUAACGGUAACGCGUCUCCCGCCUAAGGAGAAGACUGGGGGUUAGAGUCCCGUACGGAACG, the yeast fitness is not above 0.5.
To GUUCCAUUGGCGUAAUGGUAAUGCGUCUCCCUCCUAAGGGGAUGAGUGGGGGUUCGAGUCCUGUACGGAACG belongs not above 0.5; to GUUCCAUUGGCGUAAUGGUAAAGCGUCUCCCUCCAAAGGAGAAGACUGCGGGUUCGAGUCCCGUACGGAACG, not above 0.5; to GUUCCAUUGGAGUAAUGGUAACGCGUCUCCCACGUAAGGAGAAGACUGCGGGUUCGAAUCCCGUACGGAACG, not above 0.5.
Consider GUUCCAUUGGCGUAAUGGUAAGGCGUCUCCCUCCUAAGGAGAAGACUGCGGGUUCGAGUACUGUACGGAACG, for which the yeast fitness was not above 0.5.
As for GUUCCAUUGGCGUAAUGGUAACGCGUCUCCCUCCUAAGGGGAAGACUGCGGGUUCGAGUCCCGUACGGAACG, the figure is 0.842; as for GUUCCAUUGGCGUAAUGGUAAUGCGUCUCCCUCCUAAGGAGCAGACUGCGGGUACGAGUCCCGUACGGAACG, not above 0.5.
Take GUUCCAUUGGCGUAAUGGUAAGGCGUCUCCCUCCUAAGGAGAAGACUGCGGGUUCGAGUCCCGUACGGCACG: the yeast fitness is 0.591.

The values above are taken from the RNAGym collection of RNA variant scans (doi:10.1126/science.aae0568).
